In ChEMBL document CHEMBL2311425, “Histone deacetylase (HDAC) inhibitors with a novel connecting unit linker region reveal a selectivity profile for HDAC4 and HDAC5 with improved activity against chemoresistant cancer cells” (J Med Chem, 2013):

Legend:
[1] = molecular target: Histone deacetylase; assay: Inhibition of HDAC in human A2780 cells after 18 hrs by fluorescence assay; format: cell-based
[2] = molecular target: Histone deacetylase 1 (Homo sapiens, UniProt Q13547); assay: Inhibition of human HDAC1 by fluorescence assay
[3] = molecular target: Histone deacetylase; assay: Inhibition of HDAC in cisplatin resistant human A2780 cells after 18 hrs by fluorescence assay; format: cell-based
[4] = molecular target: Histone deacetylase 4 (Homo sapiens, UniProt P56524); assay: Inhibition of human HDAC4 by fluorescence assay
[5] = molecular target: Histone deacetylase 5 (Homo sapiens, UniProt Q9UQL6); assay: Inhibition of human HDAC5 by fluorescence assay
[6] = molecular target: Histone deacetylase; assay: Inhibition of HDAC in cisplatin sensitive human MDA-MB-231 cells after 18 hrs by fluorescence assay; format: cell-based
[7] = molecular target: Histone deacetylase; assay: Inhibition of HDAC in cisplatin sensitive human KYSE-510 cells after 18 hrs by fluorescence assay; format: cell-based
[8] = molecular target: Histone deacetylase; assay: Inhibition of HDAC in cisplatin resistant human CAL27 cells after 18 hrs by fluorescence assay; format: cell-based; details: cal-27
[9] = molecular target: Histone deacetylase; assay: Inhibition of HDAC in cisplatin resistant human MDA-MB-231 cells after 18 hrs by fluorescence assay; format: cell-based
[10] = molecular target: T1, Protein deacetylase HDAC6 (Homo sapiens, UniProt Q9UBN7); assay: Inhibition of human HDAC6 by fluorescence assay
T1 sequence (Q9UBN7 whole entry): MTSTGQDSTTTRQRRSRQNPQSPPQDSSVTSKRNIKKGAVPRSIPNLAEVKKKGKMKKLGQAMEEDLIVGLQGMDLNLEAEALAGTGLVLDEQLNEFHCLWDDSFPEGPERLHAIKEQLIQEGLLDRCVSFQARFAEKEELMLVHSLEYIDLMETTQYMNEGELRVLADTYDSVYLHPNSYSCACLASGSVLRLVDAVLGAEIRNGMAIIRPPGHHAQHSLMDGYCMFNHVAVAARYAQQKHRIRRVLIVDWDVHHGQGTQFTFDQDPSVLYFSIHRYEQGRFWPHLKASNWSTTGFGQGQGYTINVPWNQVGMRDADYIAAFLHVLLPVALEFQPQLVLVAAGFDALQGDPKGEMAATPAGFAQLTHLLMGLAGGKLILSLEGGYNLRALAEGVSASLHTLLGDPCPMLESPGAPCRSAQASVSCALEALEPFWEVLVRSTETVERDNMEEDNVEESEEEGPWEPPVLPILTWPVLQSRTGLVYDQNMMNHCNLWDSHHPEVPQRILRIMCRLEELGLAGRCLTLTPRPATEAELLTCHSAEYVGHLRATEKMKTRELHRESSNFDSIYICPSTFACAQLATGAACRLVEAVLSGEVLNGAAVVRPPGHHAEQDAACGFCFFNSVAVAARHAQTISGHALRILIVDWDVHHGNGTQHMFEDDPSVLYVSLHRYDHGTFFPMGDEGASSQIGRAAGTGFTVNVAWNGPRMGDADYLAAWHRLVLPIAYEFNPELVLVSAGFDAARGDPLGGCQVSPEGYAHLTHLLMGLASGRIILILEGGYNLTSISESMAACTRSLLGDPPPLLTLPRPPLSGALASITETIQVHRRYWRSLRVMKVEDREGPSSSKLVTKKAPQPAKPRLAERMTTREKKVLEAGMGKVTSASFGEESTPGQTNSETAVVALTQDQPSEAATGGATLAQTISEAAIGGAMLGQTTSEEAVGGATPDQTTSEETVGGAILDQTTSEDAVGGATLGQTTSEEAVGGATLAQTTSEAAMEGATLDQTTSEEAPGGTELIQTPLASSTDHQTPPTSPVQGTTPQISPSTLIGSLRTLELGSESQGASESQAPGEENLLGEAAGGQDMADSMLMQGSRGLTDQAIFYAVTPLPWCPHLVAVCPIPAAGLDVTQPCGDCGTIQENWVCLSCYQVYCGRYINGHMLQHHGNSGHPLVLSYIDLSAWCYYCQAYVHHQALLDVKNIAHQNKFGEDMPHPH

[11] = test system: A2780; assay: Cytotoxicity against human A2780 cells after 72 hrs by MTT assay; format: functional, cell-based; details: A2780, 72 h
[12] = test system: CAL-27; assay: Cytotoxicity against cisplatin resistant human CAL27 cells after 72 hrs by MTT assay; format: functional, cell-based; details: CAL-27, 72 h
[13] = test system: MDA-MB-231; assay: Cytotoxicity against cisplatin sensitive human MDA-MB-231 cells after 72 hrs by MTT assay; format: functional, cell-based; details: MDA-MB-231, 72 h
Summary of the method: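 MDA-MB-231 (parental), 10 000 cells/well, in DMEM with 15% FCS at 37 °C, 5% CO2. Compounds added 24 h after seeding for 72 h. MTT (5 mg/mL in PBS) was added, formazan dissolved in DMSO, absorbance read at 544 and 690 nm. IC50 from four-parameter logistic fit of ≥3 experiments in triplicate.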

[14] = molecular target: Histone deacetylase 2 (Homo sapiens, UniProt Q92769); assay: Inhibition of human HDAC2 by fluorescence assay
[15] = molecular target: T2, Histone deacetylase 8 (Homo sapiens, UniProt Q9BY41); assay: Inhibition of human HDAC8 by fluorescence assay
T2 sequence (Q9BY41 whole entry): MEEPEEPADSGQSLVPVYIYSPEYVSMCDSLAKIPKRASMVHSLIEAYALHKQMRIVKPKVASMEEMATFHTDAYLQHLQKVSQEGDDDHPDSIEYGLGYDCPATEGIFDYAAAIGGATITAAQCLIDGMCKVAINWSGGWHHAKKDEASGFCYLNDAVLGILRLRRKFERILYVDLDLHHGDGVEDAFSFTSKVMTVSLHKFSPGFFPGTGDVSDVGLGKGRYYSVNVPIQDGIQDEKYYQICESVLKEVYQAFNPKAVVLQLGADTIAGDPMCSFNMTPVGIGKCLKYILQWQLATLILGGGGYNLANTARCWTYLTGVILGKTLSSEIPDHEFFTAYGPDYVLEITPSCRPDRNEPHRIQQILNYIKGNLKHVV

[16] = test system: CAL-27; assay: Cytotoxicity against cisplatin sensitive human CAL27 cells after 72 hrs by MTT assay; format: functional, cell-based; details: CAL-27, 72 h
[17] = test system: MDA-MB-231; assay: Cytotoxicity against cisplatin resistant human MDA-MB-231 cells after 72 hrs by MTT assay; format: functional, cell-based; details: MDA-MB-231, 72 h
[18] = test system: KYSE-510; assay: Cytotoxicity against cisplatin sensitive human KYSE-510 cells after 72 hrs by MTT assay; format: functional, cell-based; details: KYSE-510, 72 h
[19] = test system: KYSE-510; assay: Cytotoxicity against cisplatin resistant human KYSE-510 cells after 72 hrs by MTT assay; format: functional, cell-based; details: KYSE-510, 72 h
[20] = molecular target: Histone deacetylase; assay: Inhibition of HDAC in cisplatin sensitive human CAL27 cells after 18 hrs by fluorescence assay; format: cell-based; details: cal-27
[21] = molecular target: Histone deacetylase; assay: Inhibition of HDAC in cisplatin resistant human KYSE-510 cells after 18 hrs by fluorescence assay; format: cell-based
[22] = molecular target: T3, Histone deacetylase 11 (Homo sapiens, UniProt Q96DB2); assay: Inhibition of human HDAC11 by fluorescence assay
T3 sequence (Q96DB2 whole entry): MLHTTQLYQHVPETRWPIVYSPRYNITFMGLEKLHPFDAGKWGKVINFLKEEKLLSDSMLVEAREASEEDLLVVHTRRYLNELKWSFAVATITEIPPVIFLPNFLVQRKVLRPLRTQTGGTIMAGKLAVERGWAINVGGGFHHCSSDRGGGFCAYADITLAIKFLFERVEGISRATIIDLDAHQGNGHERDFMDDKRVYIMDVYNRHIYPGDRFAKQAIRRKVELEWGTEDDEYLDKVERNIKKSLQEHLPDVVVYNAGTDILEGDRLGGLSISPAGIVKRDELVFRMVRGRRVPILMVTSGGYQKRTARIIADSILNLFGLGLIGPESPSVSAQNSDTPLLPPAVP

[23] = test system: A2780 CisR (Homo sapiens); assay: cells; details: 72 h

Histone deacetylase 2, sequence (Q92769 whole entry): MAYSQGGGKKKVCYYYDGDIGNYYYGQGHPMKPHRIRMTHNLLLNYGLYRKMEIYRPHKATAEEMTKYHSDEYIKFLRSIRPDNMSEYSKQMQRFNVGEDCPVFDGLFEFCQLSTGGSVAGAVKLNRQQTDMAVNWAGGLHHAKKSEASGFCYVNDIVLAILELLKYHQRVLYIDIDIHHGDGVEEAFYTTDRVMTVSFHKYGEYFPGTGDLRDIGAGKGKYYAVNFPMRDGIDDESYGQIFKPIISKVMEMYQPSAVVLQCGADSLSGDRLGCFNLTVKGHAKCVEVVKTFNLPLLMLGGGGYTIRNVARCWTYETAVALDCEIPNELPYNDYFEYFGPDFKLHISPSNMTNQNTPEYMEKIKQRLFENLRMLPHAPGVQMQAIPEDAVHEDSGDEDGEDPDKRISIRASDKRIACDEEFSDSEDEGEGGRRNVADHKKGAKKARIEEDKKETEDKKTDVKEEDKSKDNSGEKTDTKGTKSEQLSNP
Histone deacetylase 1, sequence (Q13547 whole entry): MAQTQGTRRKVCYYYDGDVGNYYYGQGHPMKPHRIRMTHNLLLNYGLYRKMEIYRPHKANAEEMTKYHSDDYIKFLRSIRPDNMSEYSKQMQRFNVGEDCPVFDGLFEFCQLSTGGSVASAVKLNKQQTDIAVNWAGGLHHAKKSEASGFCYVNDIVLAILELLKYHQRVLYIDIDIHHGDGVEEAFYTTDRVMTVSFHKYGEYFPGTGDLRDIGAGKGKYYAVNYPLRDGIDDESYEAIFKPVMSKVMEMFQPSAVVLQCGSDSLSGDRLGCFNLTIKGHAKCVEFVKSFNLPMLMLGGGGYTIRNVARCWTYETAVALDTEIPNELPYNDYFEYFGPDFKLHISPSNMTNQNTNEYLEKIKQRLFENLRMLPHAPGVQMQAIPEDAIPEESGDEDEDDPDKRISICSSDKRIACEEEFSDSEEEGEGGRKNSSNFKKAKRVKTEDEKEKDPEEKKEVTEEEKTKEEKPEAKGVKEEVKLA
Histone deacetylase 4, sequence (P56524 whole entry): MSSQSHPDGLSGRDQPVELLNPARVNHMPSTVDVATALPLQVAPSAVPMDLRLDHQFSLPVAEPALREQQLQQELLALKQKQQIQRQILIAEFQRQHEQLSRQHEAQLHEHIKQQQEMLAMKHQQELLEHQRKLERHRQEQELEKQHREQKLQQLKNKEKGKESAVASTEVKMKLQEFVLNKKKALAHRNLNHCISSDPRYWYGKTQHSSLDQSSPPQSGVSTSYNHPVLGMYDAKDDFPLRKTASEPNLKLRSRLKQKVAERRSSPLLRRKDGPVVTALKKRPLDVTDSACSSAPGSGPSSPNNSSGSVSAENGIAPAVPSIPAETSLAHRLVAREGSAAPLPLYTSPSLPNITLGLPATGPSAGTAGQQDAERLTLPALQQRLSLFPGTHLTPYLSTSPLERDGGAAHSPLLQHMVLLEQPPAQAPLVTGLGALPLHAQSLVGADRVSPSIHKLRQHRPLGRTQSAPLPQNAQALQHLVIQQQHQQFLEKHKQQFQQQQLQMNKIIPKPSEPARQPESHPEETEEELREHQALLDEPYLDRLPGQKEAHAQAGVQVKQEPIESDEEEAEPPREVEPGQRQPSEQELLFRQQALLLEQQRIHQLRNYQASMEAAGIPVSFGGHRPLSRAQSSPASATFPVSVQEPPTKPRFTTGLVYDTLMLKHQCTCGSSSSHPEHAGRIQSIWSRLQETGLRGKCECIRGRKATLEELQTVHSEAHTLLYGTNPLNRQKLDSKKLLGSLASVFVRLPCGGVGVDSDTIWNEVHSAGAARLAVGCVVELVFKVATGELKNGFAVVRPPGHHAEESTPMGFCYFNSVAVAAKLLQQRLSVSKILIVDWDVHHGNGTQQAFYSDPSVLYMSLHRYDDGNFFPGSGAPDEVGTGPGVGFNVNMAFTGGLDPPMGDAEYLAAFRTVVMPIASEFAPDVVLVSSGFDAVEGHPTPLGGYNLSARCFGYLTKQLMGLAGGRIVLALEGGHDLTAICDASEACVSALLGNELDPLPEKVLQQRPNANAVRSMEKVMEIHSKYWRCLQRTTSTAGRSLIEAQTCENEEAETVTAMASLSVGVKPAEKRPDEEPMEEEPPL
Histone deacetylase 5, sequence (Q9UQL6 whole entry): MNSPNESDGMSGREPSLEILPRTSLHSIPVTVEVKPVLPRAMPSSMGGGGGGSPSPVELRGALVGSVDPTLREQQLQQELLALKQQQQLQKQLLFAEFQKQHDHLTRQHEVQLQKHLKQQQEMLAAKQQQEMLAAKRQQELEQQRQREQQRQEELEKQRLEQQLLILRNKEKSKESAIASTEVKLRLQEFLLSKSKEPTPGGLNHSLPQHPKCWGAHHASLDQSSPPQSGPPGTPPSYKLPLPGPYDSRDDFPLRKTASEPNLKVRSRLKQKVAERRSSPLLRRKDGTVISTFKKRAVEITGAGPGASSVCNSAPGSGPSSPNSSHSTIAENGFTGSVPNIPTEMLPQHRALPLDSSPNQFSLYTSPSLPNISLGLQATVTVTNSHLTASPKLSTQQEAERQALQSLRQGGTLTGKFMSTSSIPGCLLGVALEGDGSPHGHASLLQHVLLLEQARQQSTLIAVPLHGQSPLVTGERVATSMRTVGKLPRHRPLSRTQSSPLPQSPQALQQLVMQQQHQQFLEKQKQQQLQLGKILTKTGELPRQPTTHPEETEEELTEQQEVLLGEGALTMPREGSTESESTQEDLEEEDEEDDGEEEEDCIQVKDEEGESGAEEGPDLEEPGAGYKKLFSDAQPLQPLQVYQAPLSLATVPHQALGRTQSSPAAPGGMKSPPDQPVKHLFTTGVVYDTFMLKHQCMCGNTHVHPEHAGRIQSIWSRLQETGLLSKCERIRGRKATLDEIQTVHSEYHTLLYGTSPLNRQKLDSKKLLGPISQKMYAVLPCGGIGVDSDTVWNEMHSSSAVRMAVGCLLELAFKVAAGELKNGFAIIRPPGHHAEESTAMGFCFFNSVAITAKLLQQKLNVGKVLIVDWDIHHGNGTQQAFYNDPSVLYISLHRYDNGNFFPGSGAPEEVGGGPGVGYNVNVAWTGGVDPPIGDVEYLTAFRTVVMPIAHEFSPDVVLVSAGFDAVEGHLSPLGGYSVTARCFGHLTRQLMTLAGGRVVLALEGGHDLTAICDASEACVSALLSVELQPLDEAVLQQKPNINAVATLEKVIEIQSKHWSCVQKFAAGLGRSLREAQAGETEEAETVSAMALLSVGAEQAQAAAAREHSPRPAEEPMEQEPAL

IC50 [1]: 1.61 µM
IC50 [2]: 0.32 µM
IC50 [3]: 0.88 µM
IC50 [4]: 0.0826 µM
IC50 [5]: 0.0334 µM
IC50 [6]: 1.57 µM
IC50 [7]: 2.82 µM
IC50 [8]: 0.91 µM
IC50 [9]: 1.66 µM
IC50 [10]: 0.0181 µM
IC50 [14]: 0.944 µM
IC50 [15]: 0.833 µM
IC50 [20]: 1.1 µM
IC50 [21]: 1.1 µM
IC50 [22]: 0.997 µM
IC50 [23]: 1.78 µM
SMILES: Cc1ccc(C(=O)NOCCCCCC(=O)NO)cc1C
IC50 [11]: 1.54 µM
IC50 [12]: 4.31 µM
IC50 [13]: 2.77 µM
IC50 [16]: 2.9 µM
IC50 [17]: 3.77 µM
IC50 [18]: 10 µM
IC50 [19]: 9.46 µM
